Six compounds from BindingDB's records for doi:10.1016/j.ejmech.2010.04.038 (B.V. Patel Pharmaceutical Education and Research …, 2010) can be followed below.

In this assay the target is Transcription factor Jun (Homo sapiens, UniProt P05412). Nature of the assay: Inhibition of AP1 expressed in HEK293 cells assessed as inhibition of PMA-induced transcriptional activation treated 24 hrs before PMA challenge by luciferase reporter gene assay. An outline of the steps: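 Six-point dose response […] and rising in ½-log steps, screened as in the primary reporter assay. IC50 calculated from the dose-response data.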
Sequence of Transcription factor Jun (P05412 whole entry): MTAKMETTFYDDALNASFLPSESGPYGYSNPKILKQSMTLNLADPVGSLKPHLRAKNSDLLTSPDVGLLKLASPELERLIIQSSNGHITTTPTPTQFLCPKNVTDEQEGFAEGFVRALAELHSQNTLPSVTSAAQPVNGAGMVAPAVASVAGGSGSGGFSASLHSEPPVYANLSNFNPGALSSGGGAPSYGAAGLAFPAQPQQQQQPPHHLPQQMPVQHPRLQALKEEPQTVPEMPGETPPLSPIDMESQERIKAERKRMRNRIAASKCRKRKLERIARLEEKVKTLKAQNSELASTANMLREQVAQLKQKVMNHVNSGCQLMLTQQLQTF
Take `CCOC(=O)Nc1nc(-c2ccccc2)c(-c2nc3ccccc3c(=O)n2-c2ccccc2)s1` [[5-(4-Oxo-3-phenyl-3,4-dihydro-quinazolin-2-yl)-4-phenylthiazol-2-yl]-carbamic acid ethyl ester]: the IC50 turned out to be 5.7 µM. To `CNc1nc(C)c(-c2nc3ccccc3c(=O)n2-c2ccc(Cl)cc2)s1` [3-(4-Chloro-phenyl)-2-(4-methyl-2-methylamino-thiazol-5-yl)-3H-quinazolin-4-one] belongs 3 µM. In the case of `COc1ccc(-n2c(-c3sc(Nc4ccc(Cl)cc4)nc3-c3ccccc3)nc3ccccc3c2=O)cc1` [2-[2-(4-Chloro-phenylamino)-4-phenyl-thiazol-5-yl]-3-(4-methoxy-phenyl)-3H quinazolin-4-one], the IC50 was found to be 14 µM. Turning to `CCOC(=O)Nc1nc(C)c(-c2nc3ccccc3c(=O)n2-c2ccc(Cl)cc2)s1` [{5-[3-(4-Chloro-phenyl)-4-oxo-3,4-dihydro-quinazolin-2-yl]-4-methyl-thiazol-2-yl}-carbamic acid ethyl ester], the IC50 was determined as 10 µM.

`CNc1nc(-c2ccccc2)c(-c2nc3ccccc3c(=O)n2-c2ccc(Cl)cc2)s1` [3-(4-Chloro-phenyl)-2-(2-methylamino-4-phenyl-thiazol-5-yl)-3H-quinazolin-4-one]: the IC50 was above 500 µM. As for `O=c1c2ccccc2nc(-c2sc(Nc3ccc(Cl)cc3)nc2-c2ccccc2)n1-c1ccc(Cl)cc1` [3-(4-Chloro-phenyl)-2-[2-(4-chloro-phenylamino)-4-phenyl-thiazol-5-yl]-3H-quinazolin-4-one], the figure is 4.3 µM.
